Consider one compound from ChEMBL document CHEMBL4020721 (Eur J Med Chem, 2017).

Data set [1] concerns SNU-5. Put plainly: Antitumor activity against human SNU5 cells xenografted in BALB/c athymic nude mouse assessed as percent tumor regression at 0.3 mg/kg, po administered once daily for 2 weeks. It is filed as functional. The procedure, abridged: (§1)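 Nude BALB/c mice, 5-6 weeks old, under SPF conditions, were implanted s.c. in the right flank with 6×10^6 SNU-5 cells. Groups were sorted at 100-200 mm³, n=6, with vehicle controls. Oral dosing once daily for 2 weeks. Percent tumor regression = 100% × (treated day 0 − treated final)/treated day 0. Mean±SEM, Student's t-test.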

Data set [2] concerns the target Platelet-derived growth factor receptor beta (Homo sapiens, UniProt P09619). Put plainly: Inhibition of PDGFRbeta (unknown origin) using FAM-labeled peptide as substrate preincubated for 5 to 10 mins followed by substrate/ATP addition measured after 30 to 60 mins by mobility shift assay. The procedure, abridged: (§2)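 Caliper mobility-shift assay with FAM-labeled peptide substrate. Buffer: 50 mM HEPES pH 7.5, 0.0015% Brij-35, 10 mM MgCl2, 2 mM DTT, with kinase-specific enzyme levels. […] Incubation was 30-60 min at 28°C, stopped with EDTA buffer. Read-out was % conversion.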

Data set [3] has as its system Mus musculus. Put plainly: Toxicity in BALB/c athymic nude mouse xenografted with human NCI-H1993 cells assessed as body weight loss at 0.1 to 10 mg/kg, po administered once daily for 3 weeks. It is filed as organism-based. The following applies: in vivo, 504 h. The procedure, abridged:
(§3)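 Female/male BALB/c nude mice (5-6 weeks, SPF). NCI-H1993 cells (7×10^6 in 140 µL) or SNU-5 cells (6×10^6 in 200 µL) injected s.c. into the right flank. Dosing started at mean tumour volume 150-250 mm³ (NCI-H1993) or 100-200 mm³ (SNU-5). Randomized, n = 7 (NCI-H1993) or 6 (SNU-5) per group. Oral dosing once daily; vehicle controls. Body weight and signs of toxicity monitored during treatment.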

A short description of data set [4]: Drug recovery in human liver microsomes at 1 uM measured after 30 mins by LC-MS/MS analysis. It counts as ADME, microsome. The following applies: liver microsomes, read-out: Drug recovery. A digest of the protocol: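 Liver microsomes (0.5 mg/ml) were incubated with 1 µM compound at 37°C in 100 mM phosphate buffer pH 7.4 without NADPH for 30 min. Reactions were quenched with acetonitrile/tinidazole internal standard and analysed by LC-MS/MS. Recovery (%) was taken from the compound/internal standard peak area ratio.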

Data set [5] concerns Mus musculus. The data set is described as follows: Toxicity in BALB/c athymic nude mouse xenografted with human SNU5 cells assessed as body weight loss at 0.3 to 3 mg/kg, po administered once daily for 2 weeks. It counts as organism-based. The following applies: in vivo, 336 h. The procedure, abridged: as §3
Data set [6] concerns the target Mast/stem cell growth factor receptor Kit (Homo sapiens, UniProt P10721). The data set is described as follows: Inhibition of c-Kit (unknown origin) using FAM-labeled peptide as substrate preincubated for 5 to 10 mins followed by substrate/ATP addition measured after 30 to 60 mins by mobility shift assay. The procedure, abridged:
as §2

In data set [7] the target is ALK tyrosine kinase receptor (Homo sapiens, UniProt Q9UM73). The data set is described as follows: Inhibition of ALK (unknown origin) using FAM-labeled peptide as substrate preincubated for 5 to 10 mins followed by substrate/ATP addition measured after 30 to 60 mins by mobility shift assay. A digest of the protocol:
as §2

The target in data set [8] is T1, CYP1A2 (Homo sapiens, UniProt P05177).
T1 sequence (P05177 whole entry): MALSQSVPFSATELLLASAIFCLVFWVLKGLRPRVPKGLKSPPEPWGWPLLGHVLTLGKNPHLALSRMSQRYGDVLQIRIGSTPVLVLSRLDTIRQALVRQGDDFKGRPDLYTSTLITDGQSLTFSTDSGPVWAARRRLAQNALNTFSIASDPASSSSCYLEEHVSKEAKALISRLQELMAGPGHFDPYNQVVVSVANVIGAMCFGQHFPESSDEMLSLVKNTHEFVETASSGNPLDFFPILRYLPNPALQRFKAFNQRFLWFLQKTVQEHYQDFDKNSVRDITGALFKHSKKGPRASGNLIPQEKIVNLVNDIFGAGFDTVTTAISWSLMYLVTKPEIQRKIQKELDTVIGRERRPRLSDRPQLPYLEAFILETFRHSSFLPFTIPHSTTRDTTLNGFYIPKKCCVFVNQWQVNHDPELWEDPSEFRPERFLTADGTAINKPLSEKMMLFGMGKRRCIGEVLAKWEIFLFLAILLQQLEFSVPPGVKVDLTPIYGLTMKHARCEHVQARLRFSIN
Put plainly: Reversible inhibition of CYP1A2 in human liver microsomes at 10 uM after 20 mins in presence of NADPH by LC-MS/MS analysis. It is filed as ADME.

In data set [9] the test system is SNU-5. Put plainly: Antitumor activity against human SNU5 cells xenografted in BALB/c athymic nude mouse assessed as tumor regression at 1 mg/kg, po administered once daily for 2 weeks. It is filed as functional. A digest of the protocol:
as §1

The target of data set [10] is Ephrin type-B receptor 2 (Homo sapiens, UniProt P29323). The data set is described as follows: Inhibition of EPHB2 (unknown origin) using FAM-labeled peptide as substrate preincubated for 5 to 10 mins followed by substrate/ATP addition measured after 30 to 60 mins by mobility shift assay. The procedure, abridged:
as §2

In data set [11] the target is Epidermal growth factor receptor (Homo sapiens, UniProt P00533). Put plainly: Inhibition of EGFR (unknown origin) using FAM-labeled peptide as substrate preincubated for 5 to 10 mins followed by substrate/ATP addition measured after 30 to 60 mins by mobility shift assay. A digest of the protocol: as §2
Sequence of Epidermal growth factor receptor (P00533 whole entry): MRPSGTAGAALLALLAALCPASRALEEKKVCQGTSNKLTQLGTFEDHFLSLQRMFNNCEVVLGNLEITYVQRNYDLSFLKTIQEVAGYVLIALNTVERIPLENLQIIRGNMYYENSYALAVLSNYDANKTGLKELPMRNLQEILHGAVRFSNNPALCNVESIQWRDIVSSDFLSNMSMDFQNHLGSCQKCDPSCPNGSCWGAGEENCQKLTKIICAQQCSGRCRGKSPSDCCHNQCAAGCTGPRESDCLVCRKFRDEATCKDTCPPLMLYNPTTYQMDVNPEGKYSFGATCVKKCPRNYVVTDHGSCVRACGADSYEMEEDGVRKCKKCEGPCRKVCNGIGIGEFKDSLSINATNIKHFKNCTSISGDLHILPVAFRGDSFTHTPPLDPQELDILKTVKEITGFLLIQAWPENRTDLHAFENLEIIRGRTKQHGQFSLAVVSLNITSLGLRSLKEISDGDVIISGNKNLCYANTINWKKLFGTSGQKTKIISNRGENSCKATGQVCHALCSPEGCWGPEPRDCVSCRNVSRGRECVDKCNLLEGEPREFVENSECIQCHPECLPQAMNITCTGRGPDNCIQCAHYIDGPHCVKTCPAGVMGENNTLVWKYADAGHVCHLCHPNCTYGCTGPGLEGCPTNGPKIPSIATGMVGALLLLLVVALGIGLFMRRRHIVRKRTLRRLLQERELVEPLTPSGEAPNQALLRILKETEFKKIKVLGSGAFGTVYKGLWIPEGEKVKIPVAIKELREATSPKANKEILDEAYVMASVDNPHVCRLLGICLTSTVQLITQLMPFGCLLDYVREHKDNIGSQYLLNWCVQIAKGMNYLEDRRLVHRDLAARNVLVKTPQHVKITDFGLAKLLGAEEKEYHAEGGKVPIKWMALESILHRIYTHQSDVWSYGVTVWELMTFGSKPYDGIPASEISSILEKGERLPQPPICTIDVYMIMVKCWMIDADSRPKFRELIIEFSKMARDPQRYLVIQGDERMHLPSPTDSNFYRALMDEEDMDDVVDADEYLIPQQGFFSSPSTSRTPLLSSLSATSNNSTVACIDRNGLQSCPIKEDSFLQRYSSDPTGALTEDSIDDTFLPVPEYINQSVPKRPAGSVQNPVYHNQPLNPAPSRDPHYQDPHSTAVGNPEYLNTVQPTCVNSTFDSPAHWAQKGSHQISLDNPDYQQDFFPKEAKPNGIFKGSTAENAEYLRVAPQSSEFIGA
The nature of data set [12]: Cmax in Sprague-Dawley rat plasma at 6 mg/kg, po by UPLC-MS/MS analysis. It is filed as ADME, organism-based. Also noted: dose 6 mg/kg, route oral. A digest of the protocol:
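Male Sprague-Dawley rats (180-220 g) were fasted overnight with free access to water. Dosing was intravenous (n=2) or oral at 6 mg/kg (n=3). Heparinized blood was drawn from 0 to 1440 min. Plasma was frozen at -20°C, then precipitated with acetonitrile containing internal standard, centrifuged and analysed by UPLC-MS/MS.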

The test system of data set [13] is Mus musculus. The data set is described as follows: Toxicity in BALB/c athymic nude mouse xenografted with human NCI-H1993 cells assessed as apparent toxicity parameters at 0.1 to 10 mg/kg, po administered once daily for 3 weeks. It counts as organism-based. The following applies: in vivo, 504 h.

The structures appear in SMILES notation. Where only a bound is given, the exact number is not on record here.

Sequence of Ephrin type-B receptor 2 (P29323 whole entry): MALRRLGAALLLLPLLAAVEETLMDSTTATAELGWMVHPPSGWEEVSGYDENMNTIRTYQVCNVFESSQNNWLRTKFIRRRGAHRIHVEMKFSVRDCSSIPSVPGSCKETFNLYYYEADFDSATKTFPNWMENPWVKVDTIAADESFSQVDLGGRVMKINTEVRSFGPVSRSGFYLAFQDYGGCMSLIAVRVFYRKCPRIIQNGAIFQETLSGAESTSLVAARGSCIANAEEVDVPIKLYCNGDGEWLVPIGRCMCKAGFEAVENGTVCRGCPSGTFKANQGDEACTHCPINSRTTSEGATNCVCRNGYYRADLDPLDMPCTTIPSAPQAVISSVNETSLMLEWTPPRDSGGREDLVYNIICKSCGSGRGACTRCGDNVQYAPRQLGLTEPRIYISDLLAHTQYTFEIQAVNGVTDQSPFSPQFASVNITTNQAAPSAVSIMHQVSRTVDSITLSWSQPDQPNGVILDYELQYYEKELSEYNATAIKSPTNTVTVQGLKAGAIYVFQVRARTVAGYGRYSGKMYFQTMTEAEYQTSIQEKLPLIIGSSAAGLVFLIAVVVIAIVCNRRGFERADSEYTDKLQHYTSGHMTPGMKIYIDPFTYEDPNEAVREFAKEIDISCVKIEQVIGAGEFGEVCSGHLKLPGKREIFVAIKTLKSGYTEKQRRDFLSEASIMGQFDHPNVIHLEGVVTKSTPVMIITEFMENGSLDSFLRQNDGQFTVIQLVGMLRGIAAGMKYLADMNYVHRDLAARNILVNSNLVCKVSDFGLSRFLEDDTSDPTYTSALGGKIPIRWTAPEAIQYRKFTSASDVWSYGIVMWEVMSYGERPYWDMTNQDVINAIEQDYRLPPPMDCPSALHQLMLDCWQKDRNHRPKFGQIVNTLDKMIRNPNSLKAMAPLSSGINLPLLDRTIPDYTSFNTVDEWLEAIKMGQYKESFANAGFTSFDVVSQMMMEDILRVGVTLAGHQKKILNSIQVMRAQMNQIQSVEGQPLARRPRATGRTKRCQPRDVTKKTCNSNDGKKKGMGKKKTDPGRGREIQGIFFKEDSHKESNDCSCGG
Sequence of Platelet-derived growth factor receptor beta (P09619 whole entry): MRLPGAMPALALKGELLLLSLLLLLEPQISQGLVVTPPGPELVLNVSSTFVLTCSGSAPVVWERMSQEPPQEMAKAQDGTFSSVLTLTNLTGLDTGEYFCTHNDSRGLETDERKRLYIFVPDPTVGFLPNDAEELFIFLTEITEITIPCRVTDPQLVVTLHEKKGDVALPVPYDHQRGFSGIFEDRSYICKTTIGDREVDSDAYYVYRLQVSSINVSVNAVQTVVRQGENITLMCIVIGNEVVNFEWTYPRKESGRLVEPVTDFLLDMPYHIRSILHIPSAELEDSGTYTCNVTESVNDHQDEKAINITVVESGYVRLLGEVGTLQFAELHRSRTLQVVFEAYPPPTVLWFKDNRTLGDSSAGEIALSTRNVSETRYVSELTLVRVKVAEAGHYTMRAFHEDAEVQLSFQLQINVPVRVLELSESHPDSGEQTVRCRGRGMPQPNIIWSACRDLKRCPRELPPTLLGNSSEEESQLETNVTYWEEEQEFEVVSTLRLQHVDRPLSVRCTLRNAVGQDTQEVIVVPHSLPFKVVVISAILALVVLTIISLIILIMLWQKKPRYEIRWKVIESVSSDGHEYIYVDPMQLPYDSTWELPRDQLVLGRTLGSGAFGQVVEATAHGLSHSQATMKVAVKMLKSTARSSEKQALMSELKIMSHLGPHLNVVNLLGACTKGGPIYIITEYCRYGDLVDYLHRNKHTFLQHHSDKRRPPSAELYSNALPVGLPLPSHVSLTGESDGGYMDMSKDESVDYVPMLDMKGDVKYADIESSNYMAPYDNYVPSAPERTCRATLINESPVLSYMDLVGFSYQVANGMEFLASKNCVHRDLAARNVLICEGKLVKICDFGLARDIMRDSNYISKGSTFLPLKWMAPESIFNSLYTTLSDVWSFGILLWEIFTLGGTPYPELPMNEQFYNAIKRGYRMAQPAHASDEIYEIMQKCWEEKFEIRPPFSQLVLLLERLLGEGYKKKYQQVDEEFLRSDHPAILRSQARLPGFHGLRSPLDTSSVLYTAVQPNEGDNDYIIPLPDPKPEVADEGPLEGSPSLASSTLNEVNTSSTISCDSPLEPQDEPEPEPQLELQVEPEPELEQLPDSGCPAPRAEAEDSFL
Sequence of Mast/stem cell growth factor receptor Kit (P10721 whole entry): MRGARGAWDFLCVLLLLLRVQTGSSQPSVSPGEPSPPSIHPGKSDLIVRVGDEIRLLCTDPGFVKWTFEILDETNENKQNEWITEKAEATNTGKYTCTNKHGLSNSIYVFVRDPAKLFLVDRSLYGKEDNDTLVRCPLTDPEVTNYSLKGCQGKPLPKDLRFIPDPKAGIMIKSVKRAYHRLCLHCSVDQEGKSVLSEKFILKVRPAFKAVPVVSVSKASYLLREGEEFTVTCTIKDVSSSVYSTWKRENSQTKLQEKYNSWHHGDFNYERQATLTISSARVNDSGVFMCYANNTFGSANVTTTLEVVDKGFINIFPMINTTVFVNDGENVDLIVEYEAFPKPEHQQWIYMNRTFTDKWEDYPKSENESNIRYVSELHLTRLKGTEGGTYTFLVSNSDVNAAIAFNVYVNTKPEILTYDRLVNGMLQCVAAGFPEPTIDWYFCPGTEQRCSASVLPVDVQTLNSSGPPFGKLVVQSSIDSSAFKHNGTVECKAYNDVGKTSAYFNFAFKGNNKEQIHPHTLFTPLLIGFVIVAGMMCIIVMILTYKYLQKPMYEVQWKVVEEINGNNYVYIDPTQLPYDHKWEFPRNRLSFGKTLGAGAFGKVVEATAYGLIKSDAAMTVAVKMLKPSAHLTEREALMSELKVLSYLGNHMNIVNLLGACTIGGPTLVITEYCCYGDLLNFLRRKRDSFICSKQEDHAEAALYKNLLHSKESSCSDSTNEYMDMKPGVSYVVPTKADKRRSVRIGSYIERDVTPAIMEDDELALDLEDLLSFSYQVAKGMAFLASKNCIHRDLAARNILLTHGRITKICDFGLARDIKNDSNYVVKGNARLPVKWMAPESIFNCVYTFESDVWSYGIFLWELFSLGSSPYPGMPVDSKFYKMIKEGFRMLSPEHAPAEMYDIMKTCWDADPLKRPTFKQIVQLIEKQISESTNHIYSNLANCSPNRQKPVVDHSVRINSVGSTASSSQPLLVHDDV

For the compound `CC(c1cc2cc(-c3cnn(C)c3)cnc2cc1F)n1nnc2ncc(-c3cnn(CCO)c3)nc21` (stereo in doubt; 14), the Activity in [1] is 34%; in [3] it was “Non-Toxic”; in data set [5] it was “Non-Toxic”; in data set [9], 79.2%; in [13] it was “Non-Toxic”. The IC50 in data set [2] was greater than 30 µM; in data set [6] it was 5.4 µM; in data set [7], greater than 30 µM; in data set [10] it was greater than 30 µM; in data set [11], greater than 30 µM. The remaining at 0.5 h, 1 µM in data set [4] turned out to be 95%. Besides, the inhibition at 20 min, 10 µM in data set [8] was less than 50%. Moreover, in [12], the Cmax was 135 ng/mL.
